# Screens: PubChem, Broad Institute
# KDM4C inh = inhibitors of human demethylase GASC-1 KDM4C. GST-KDM4C 2-372, H3K9me3 peptide, LANCE TR-FRET. inhibition, % at 12.5 µM. 0.15% of 96,000 active. AID 720574;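 active = mean replicate inhibition above about 25%, with at least 55% of replicates also reaching it, limit read from the data, passing the limit was not always enough; inconclusive = only one of those two conditions met; inactive = neither condition met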
#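 Material: GST-tagged GASC-1 (JMJD2C) catalytic fragment, aa 2-372 / Quantity: enzyme final amount 10 nM / Medium: HEPES buffer, pH 7.5, plus ascorbate / Doses: one test concentration per compound / Incubation: 30 min reaction, 60 min detection, RT / Measured by: LANCE TR-FRET / Read-out: inhibition from TR-FRET ratio decrease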
# IDH1 mut inh = IDH1 R132H (human) inhibition; O75874; IDH1 R132H reductase, diaphorase/resazurin fluorescence, 60 min; inhibition, % at 10 µM; 0.18% of 70,000 active; in the data active = inhibition above about 34%; inconclusive = no clear call, values can overlap the other calls; inactive = below about 11%
# Target sequence (O75874 whole entry R132H): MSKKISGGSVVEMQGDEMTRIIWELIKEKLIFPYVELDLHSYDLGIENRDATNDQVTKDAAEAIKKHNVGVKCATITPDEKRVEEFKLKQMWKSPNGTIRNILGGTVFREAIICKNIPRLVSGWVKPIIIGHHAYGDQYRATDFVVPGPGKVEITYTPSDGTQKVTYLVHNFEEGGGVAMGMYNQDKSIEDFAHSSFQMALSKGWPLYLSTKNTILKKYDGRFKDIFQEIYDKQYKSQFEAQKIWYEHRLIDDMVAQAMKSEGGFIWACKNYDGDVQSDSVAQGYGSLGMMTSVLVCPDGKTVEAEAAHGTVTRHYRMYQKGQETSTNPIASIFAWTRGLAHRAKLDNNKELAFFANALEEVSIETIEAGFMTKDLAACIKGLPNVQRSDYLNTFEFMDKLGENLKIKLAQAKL
# T cruzi growth-1 = inhibitors of T. cruzi proliferation. inhibition, % at 8.34 µM. T. cruzi beta-gal in NIH3T3, GalScreen luminescence, 90 h. 5.9% of 77,000 active;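 active = mean inhibition above about 93%, with at least 55% of replicates each passing it, limit read from the data, passing the limit was not always enough; inconclusive = only one of those two conditions holds; inactive = neither condition holds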
# T cruzi growth-2 = blocks T. cruzi growth in NIH3T3 host cells | T. cruzi beta-gal in NIH3T3, GalScreen luminescence, 90 h | 72% of 5,600 active | inhibition, % at 8.35 µM | shares compounds with T cruzi growth-1;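 active = mean replicate inhibition above about 95% and at least 55% of replicates individually reaching it, limit read from the data; inconclusive = only one of the two criteria is met; inactive = neither criterion is met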
# T cruzi growth-3 = inhibitors of T. cruzi proliferation; 21% of 5,600 active; AID 651740; T. cruzi beta-gal in NIH3T3, GalScreen luminescence, 90 h; shares compounds with T cruzi growth-1; inhibition, % at 2.09 µM;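 active = mean inhibition above about 95%, with at least 55% of replicates also reaching it, limit read from the data; inconclusive = meets just one of the two conditions; inactive = meets neither condition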
# 3T3 cytotox = cytotoxicity in mouse NIH/3T3 fibroblasts; 14% of 5,600 active; cytotoxicity (signal decrease), % at 8.35 µM; shares compounds with T cruzi growth-1; NIH/3T3 viability, CellTiter-Glo ATP luminescence, 90 h; AID 651742;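 active = mean signal decrease across replicates above about 35% based on untreated-well scatter, with enough replicates individually passing, limit read from the data; inconclusive = no rule stated though some were filed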
# 3T3 cytotox 2 = kills mouse NIH/3T3 fibroblasts; shares compounds with T cruzi growth-1; NIH/3T3 viability, CellTiter-Glo ATP luminescence, 90 h; inhibition, % at 24.9 µM; 56% of 5,600 active; AID 651744;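 active = mean loss of cell viability signal at or above a set limit, and enough replicates individually reaching it; inconclusive = meets only the mean limit or only the replicate share; inactive = meets neither condition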
# Hits are given with their value; 0 = inactive; ? = inconclusive; - = no result given. Many of the other results were omitted from the sample, so hits are more common in it than they were.
SMILES,KDM4C inh,IDH1 mut inh,T cruzi growth-1,T cruzi growth-2,T cruzi growth-3,3T3 cytotox,3T3 cytotox 2
C[C@H](CO)N1C[C@H](C)[C@H](CN(C)CC2CC2)OCCCC[C@H](C)Oc2ccc(NC(=O)Nc3ccc(F)cc3)cc2C1=O,0,-,0,-,-,-,-
Cc1sc2ncnc(SCC(=O)Nc3nsc(-c4ccccc4)n3)c2c1C,-,0,-,-,-,-,-
CN(C)CC(=O)N1[C@H](C(=O)NC2CCC2)[C@@H](CO)[C@@H]2Cn3c(ccc(-c4cccc(F)c4)c3=O)[C@@H]21,0,-,0,-,-,-,-
O=C(C[C@H]1CC[C@@H]2[C@H](COC[C@H](O)CN2Cc2ccc3c(c2)OCO3)O1)N1CCOCC1,0,-,0,-,-,-,-
N#C[C@H]1[C@H](c2ccc(-c3ccc(F)cc3)cc2)[C@@H](CO)N1C(=O)Cc1ccccc1,0,-,?,98.2,0,39.8,96.0
C[C@@H]1CN([C@H](C)CO)C(=O)c2cc(NC(=O)Nc3ccc(C(F)(F)F)cc3)ccc2O[C@@H](C)CCCCO[C@H]1CN(C)S(=O)(=O)c1ccccc1,0,0,98,102,109,0,0
CNC[C@@H]1OCCCC[C@H](C)Oc2ccc(NC(=O)CCC(F)(F)F)cc2C(=O)N([C@@H](C)CO)C[C@@H]1C,0,0,97.7,?,0,0,0
CC(C)CC#Cc1ccc2c(c1)O[C@H](CN(C)Cc1ccccn1)[C@H](C)CN([C@@H](C)CO)S2(=O)=O,0,0,126,100,0,0,104
C[C@@H]1CN([C@H](C)CO)S(=O)(=O)c2ccc(C#CCN(C)C)cc2O[C@H]1CN(C)C(=O)C1CCC1,0,0,100.2,?,100.4,0,0
Cc1cc(OCC(=O)NCc2cccnc2)c(C)cc1Br,-,0,-,-,-,-,-
COc1ccc(NC(=O)N2CCCCN3[C@H](C2)[C@@H](c2ccc(C#Cc4ccccc4)cc2)[C@@H]3CO)cc1,-,-,?,104,119,60,104
C[C@H](CO)N1C[C@H](C)[C@@H](CN(C)Cc2cccnc2)Oc2cc(C#CC3CCCC3)ccc2S1(=O)=O,0,-,96,102,109,0,105
COc1ccc(CN(C)C[C@H]2OCCCC[C@H](C)Oc3ccc(NS(=O)(=O)c4ccccc4)cc3C(=O)N([C@@H](C)CO)C[C@H]2C)cc1,0,-,103.3,108.9,0,0,89.5
C[C@H]1CCCCO[C@H](CN(C)C(=O)Cc2ccccc2)[C@@H](C)CN([C@@H](C)CO)C(=O)c2cc(NC(=O)Nc3ccccc3)ccc2O1,0,0,99,109,0,0,0
Cc1ccnc(SCC(=O)Nc2ccccc2C)n1,-,0,-,-,-,-,-
C[C@@H]1CN([C@H](C)CO)S(=O)(=O)c2ccc(C#Cc3ccccc3)cc2O[C@H]1CN(C)C(=O)Cc1ccccn1,0,0,?,100.0,0,0,84.8
COc1ccc(S(=O)(=O)N2CC[C@@H]3[C@H]2c2cc(C#Cc4ccccc4OC)ccc2N[C@@H]3CO)cc1,0,-,107,106,111,0,0
COc1ccccc1S(=O)(=O)N(C)C[C@@H]1Oc2cc(/C=C/c3ccccc3)ccc2S(=O)(=O)N([C@@H](C)CO)C[C@H]1C,0,0,128,102,106,65,62
Cc1ccc2nc(-c3ccccn3)cc(C(=O)NCc3ccccn3)c2c1,-,0,-,-,-,-,-
COc1ccc2c3c([nH]c2c1)[C@@H](CO)N(C(=O)C1CC1)CC31CCN(C(=O)NC(C)C)CC1,0,-,-,-,-,-,-
C[C@H](CO)N1C[C@H](C)[C@H](CN(C)C(=O)Nc2ccc(F)cc2)OCCCC[C@H](C)Oc2ccc(NC(=O)C3CCCCC3)cc2C1=O,0,-,0,-,-,-,-
c1ccc(CNc2ncnc3scc(C4COc5ccccc5O4)c23)cc1 (centres undefined),-,0,-,-,-,-,-
COCCNC[C@@H]1[C@@H](c2ccccc2)[C@@H](CO)N1c1nc(C)c(C)s1,0,-,0,-,-,-,-
Cc1ccc(S(=O)(=O)NCC[C@@H]2CC[C@H](NC(=O)c3cccc(F)c3)[C@@H](CO)O2)cc1,0,0,0,-,-,-,-
Cc1noc(C)c1NC(=O)N(C)C[C@@H]1Oc2ccc(NC(=O)C3CCCCC3)cc2C(=O)N([C@H](C)CO)C[C@@H]1C,0,0,0,-,-,-,-
SMILES,KDM4C inh,IDH1 mut inh,T cruzi growth-1,T cruzi growth-2,T cruzi growth-3,3T3 cytotox,3T3 cytotox 2
CN(C)C(=O)c1cccc(-c2ccc3c(c2)[C@@H]2[C@@H](CCN2C(=O)c2ccc(F)cc2)[C@H](CO)N3C)c1,0,-,0,-,-,-,-
C[C@H](CO)N1C[C@H](C)[C@@H](CN(C)S(=O)(=O)c2ccccc2F)Oc2cc(-c3ccccc3)ccc2S1(=O)=O,0,0,0,-,-,-,-
CCc1csc(N2[C@H](CO)[C@H](c3ccc(-c4cccc(F)c4)cc3)[C@@H]2C#N)n1,0,-,0,-,-,-,-
O=C(CSc1nc2ccc(NC(=O)c3ccccc3Br)cc2s1)Nc1ccccc1,-,0,-,-,-,-,-
C[C@@H]1CN([C@@H](C)CO)C(=O)c2cc(NC(=O)Nc3ccccc3)ccc2O[C@H]1CN(C)Cc1ccc(Oc2ccccc2)cc1,0,-,0,-,-,-,-
C[C@H](CO)N1C[C@H](C)[C@H](CN(C)C(=O)c2ccncc2)Oc2cc(C#CC3CC3)ccc2S1(=O)=O,0,0,103.1,0,0,0,27.7
COCC#Cc1ccc([C@@H]2[C@H](CO)N3CCCCN(S(=O)(=O)c4ccc(OC)cc4)C[C@@H]23)cc1,0,-,0,-,-,-,-
C[C@@H](O)C#Cc1ccc([C@H]2[C@H]3CN(S(=O)(=O)c4ccccc4)CCCCN3[C@H]2CO)cc1,0,-,0,-,-,-,-
O=C(C[C@@H]1CC[C@H]2[C@@H](COC[C@@H](O)CN2C(=O)Nc2ccccc2)O1)NCCc1ccncc1,0,-,0,-,-,-,-
Cc1cc(CNC(=O)c2cc(-c3cccnc3)nc3ccc(Cl)cc23)nn1C,-,0,-,-,-,-,-
COc1ccccc1C#Cc1ccc2c(c1)O[C@H](CN(C)Cc1ccccc1)[C@H](C)CN([C@H](C)CO)S2(=O)=O,0,0,120.9,103.9,0,0,0
C[C@@H]1CN([C@@H](C)CO)S(=O)(=O)c2ccc(C3=CCCC3)cc2O[C@@H]1CN(C)Cc1ccccc1,0,0,107.5,?,0,0,105.6
